Test [1] concerns the target T1, Glutamate receptor ionotropic, NMDA 2B (Homo sapiens, UniProt Q13224). The test can be described thus: Displacement of [3H]Ifenprodil from GluN2B receptor (unknown origin) expressed in mouse L(tk-) cell membranes. In short, it runs like this:
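Dexamethasone-induced (4 µM, with 4 µM ketamine, 24 h) GluN1a/GluN2B L(tk-) cell membranes, about 20 µg protein. […] Filtration and 5-min [3H] counting. Ki by Cheng-Prusoff (Kd 7.6 nM). Mean ± SEM of three experiments, or a single run for weak binders.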

In test [2] the target is T1, Glutamate receptor ionotropic, NMDA 2B. Briefly: Displacement of [3H]Ifenprodil from GluN2B receptor (unknown origin) expressed in mouse L(tk-) cell membranes incubated for 120 mins measured for 5 mins by scintillation counting method.
A short description of test [3]: (§1) Antagonist activity at GluN2B/GluN1a receptor (unknown origin) expressed in mouse L(tk-) cells assessed as cytoprotection against glycine/(S)-glutamate-induced cell death preincubated for 30 mins followed by glycine/(S)-glutamate addition measured after 6 hrs by LDH assay. It counts as cell-based. Particulars: Homo sapiens, LTK. The gist of the method:
(§2)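 L(tk-) cells co-expressing GluN1a/GluN2B (1:5), dexamethasone-induced. Wells blocked with DMEM/1 % BSA. Cells preincubated with test compound at 5 concentrations (e.g. 4 x 10-5 to 10-9 mol/L), in at least triplicate, 30 min at 37 °C. Glutamate/glycine (20 µM each, solution) then added for 6 h at 37 °C. Supernatant LDH measured by diaphorase/lactate/NAD+/INT mix, 45 min at 37 °C, absorbance 485 nm. (S)-ketamine 4 x 10-5 mol/L was the positive control.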

Test [4] in a line: Selectivity ratio of Ki for sigma-1 receptor in guinea pig brain cortex membranes to Ki for GluN2B receptor (unknown origin) expressed in mouse L(tk-) cell membranes. It is filed as cell-based.
The target of test [5] is Sigma non-opioid intracellular receptor 1 (Cavia porcellus, UniProt Q60492). Briefly: Displacement of [3H]-(+)-pentazocine from sigma-1 receptor in guinea pig brain cortex membranes incubated for 120 mins measured for 5 mins by scintillation counting method. It is filed as cell membranes.
Test [6] has as its target T2, Sigma intracellular receptor 2 (Rattus norvegicus, UniProt Q5U3Y7).
T2 sequence (Q5U3Y7 whole entry): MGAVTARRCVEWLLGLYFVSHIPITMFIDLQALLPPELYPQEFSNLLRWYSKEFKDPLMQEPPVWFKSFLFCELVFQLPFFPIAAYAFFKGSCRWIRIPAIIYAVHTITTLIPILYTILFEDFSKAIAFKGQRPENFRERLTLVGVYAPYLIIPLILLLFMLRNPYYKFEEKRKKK
The test can be described thus: Displacement of [3H]-di-o-tolylguanidine from sigma-2 receptor in rat liver membranes incubated for 120 mins measured for 5 mins by scintillation counting method. It counts as cell membranes, Membrane.

The species entered for a further test is Sus scrofa. Briefly: Displacement of [3H]-(+)-MK-801 from NMDA receptor PCP binding site in pig brain cortex membranes at 1 uM incubated for 120 mins measured for 5 mins by scintillation counting method relative to control. It is filed as cell membranes. The gist of the method: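 Pig brain cortex membranes, about 100 µg protein, with 2 nM [3H]-(+)-MK-801 in 5 mM TRIS/1 mM EDTA, pH 7.5, at rt for 120 min. Test compound at 1 µM, in duplicate. Non-specific binding defined with 10 µM unlabeled (+)-MK-801. Filtration on polyethylenimine-soaked filtermats, then [3H] scintillation counting for 5 min per well. Value given as % inhibition of radioligand binding.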

The species named for the next test is Homo sapiens. Described as §1. It counts as cell-based. In short, it runs like this:
as §2

A short description of test [7]: Selectivity ratio of Ki for sigma-2 receptor in rat liver membranes to Ki for GluN2B receptor (unknown origin) expressed in mouse L(tk-) cell membranes. It is filed as cell-based.

Molecules are shown by their SMILES.

Sigma non-opioid intracellular receptor 1, sequence (Q60492 whole entry): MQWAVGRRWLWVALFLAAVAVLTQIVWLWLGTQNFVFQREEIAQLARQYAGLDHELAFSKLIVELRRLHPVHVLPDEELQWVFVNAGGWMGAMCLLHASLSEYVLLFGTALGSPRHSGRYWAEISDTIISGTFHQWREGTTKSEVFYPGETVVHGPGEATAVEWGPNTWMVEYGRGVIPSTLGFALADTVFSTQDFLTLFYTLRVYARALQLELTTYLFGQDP
T1 sequence (Q13224 whole entry): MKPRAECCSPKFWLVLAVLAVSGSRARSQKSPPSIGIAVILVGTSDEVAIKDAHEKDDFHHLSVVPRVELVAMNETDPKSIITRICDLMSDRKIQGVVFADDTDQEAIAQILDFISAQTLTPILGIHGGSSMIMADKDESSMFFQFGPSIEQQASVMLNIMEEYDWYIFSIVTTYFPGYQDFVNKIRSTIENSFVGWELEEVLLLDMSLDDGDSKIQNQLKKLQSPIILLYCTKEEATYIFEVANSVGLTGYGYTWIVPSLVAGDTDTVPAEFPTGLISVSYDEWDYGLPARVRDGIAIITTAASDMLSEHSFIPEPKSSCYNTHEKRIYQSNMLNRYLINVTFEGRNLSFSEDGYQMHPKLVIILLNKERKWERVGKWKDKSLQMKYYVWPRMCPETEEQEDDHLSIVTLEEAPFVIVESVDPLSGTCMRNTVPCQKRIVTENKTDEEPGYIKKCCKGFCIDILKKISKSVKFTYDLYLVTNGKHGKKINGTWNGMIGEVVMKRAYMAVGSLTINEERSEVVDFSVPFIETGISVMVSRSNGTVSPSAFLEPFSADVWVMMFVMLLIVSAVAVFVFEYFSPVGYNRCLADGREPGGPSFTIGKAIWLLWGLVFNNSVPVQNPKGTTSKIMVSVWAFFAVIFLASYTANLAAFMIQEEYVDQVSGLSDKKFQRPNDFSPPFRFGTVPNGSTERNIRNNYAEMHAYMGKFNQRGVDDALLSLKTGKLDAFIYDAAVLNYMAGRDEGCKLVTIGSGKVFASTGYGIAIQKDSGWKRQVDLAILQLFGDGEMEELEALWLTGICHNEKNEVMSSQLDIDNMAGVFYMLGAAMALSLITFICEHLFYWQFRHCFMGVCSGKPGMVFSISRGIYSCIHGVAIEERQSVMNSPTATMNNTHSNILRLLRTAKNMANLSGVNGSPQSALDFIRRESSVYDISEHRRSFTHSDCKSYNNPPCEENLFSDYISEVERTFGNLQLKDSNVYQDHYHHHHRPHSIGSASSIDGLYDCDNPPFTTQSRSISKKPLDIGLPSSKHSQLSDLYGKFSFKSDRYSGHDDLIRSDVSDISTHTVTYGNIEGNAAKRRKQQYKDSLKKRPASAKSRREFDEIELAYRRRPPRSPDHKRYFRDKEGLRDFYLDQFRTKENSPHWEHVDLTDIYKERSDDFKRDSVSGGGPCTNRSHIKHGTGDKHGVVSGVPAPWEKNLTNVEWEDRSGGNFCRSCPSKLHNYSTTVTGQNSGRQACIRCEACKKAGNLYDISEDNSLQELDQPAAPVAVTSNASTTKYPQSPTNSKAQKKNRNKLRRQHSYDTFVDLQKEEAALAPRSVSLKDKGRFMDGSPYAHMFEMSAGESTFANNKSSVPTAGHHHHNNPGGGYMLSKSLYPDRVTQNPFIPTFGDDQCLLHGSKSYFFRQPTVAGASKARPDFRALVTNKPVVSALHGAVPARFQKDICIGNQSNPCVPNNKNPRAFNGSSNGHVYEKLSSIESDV

Consider `COc1ccc2c(c1)CC[C@@H](NCCCc1ccccc1)C[C@H]2O` (relative stereo), for which, in [1], the Ki turned out to be 16 nM.

As for `C[C@@H](CN1CCC(Cc2ccccc2)CC1)[C@@H](O)c1ccc(O)cc1`, the Ki in test [2] worked out at 173 nM. In addition, the IC50 in test [3] turned out to be 18 nM.

For `CC(C(O)c1ccc(O)cc1)N1CCC(Cc2ccccc2)CC1` (stereo not drawn) [IFENPRODIL], the IC50 in test [3] was found to be 590 nM.

Consider `OCc1ccc2c(c1)CCC(NCCCCc1ccccc1)CC2` (stereo not drawn), for which the Ratio Ki in test [4] is 4. In addition, the Ki in [5] is 41 nM; in [2], 186 nM; in test [6], 271 nM. Moreover, the IC50 in test [3] was over 100000 nM. The compound further returned an inhibition in the test filed under Sus scrofa of 0%.

Consider `OCc1ccc2c(c1)CCC(NCCCc1ccccc1)CC2` (stereo not drawn), for which the Ratio Ki in test [4] and in test [7] was 5 to 6 each time. The values for the Ki in test [5], in test [2] and in test [6] were 565 nM, 101 nM and 592 nM, respectively. Further, the IC50 in test [3] worked out at 5200 nM. The inhibition entry is “Dose-dependent effect” in the test listed under Homo sapiens and 0% in the test filed under Sus scrofa.

`Oc1ccc2c(c1)CCC(NCCCCc1ccccc1)CC2` (stereo not drawn): the Ki in test [5] is 211 nM; in test [1], 21 nM; in test [6] it was 96 nM. The IC50 in test [3] amounted to 3000 nM. In the test listed under Sus scrofa, this compound came in with an inhibition of 25%.

Consider `Oc1ccc2c(c1)CCC(NCCCc1ccccc1)CC2` (stereo not drawn), for which the inhibition constant (Ki) in [5] was 123 nM; in test [1] it was 28 nM; in test [6], 32 nM. Also, the IC50 in test [3] came out at 25000 nM. Moreover, in the test listed under Sus scrofa, the inhibition is 0%.
